Test results: ChEMBL document CHEMBL1151849, “Antioxidant hydroquinones substituted by beta-1,6-linked oligosaccharides in wheat germ” (J Nat Prod, 2009)
The source made the active and inactive calls. No cut-off for these calls is given here.

Legend:
Nucleic Acid = test: Protection against H2O2-induced DNA damaging activity of pBR322 assessed as induction of single stranded breaks by gel electrophoresis; conditions: Escherichia coli
Procedure, shortened: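 pBR322 plasmid (100 ng) incubated 1 h at 37 °C in 100 mM sodium phosphate pH 7.4 with 0.3% H2O2 and 30, 100, 300 ng or 1 µg compound. Reaction volume was 12 µL. Analysed on a 0.7% agarose gel run 1.5 h at 80 V, stained with 0.5 µg/mL ethidium bromide for 15 min, then imaged under UV.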

[1] = Antioxidant activity assessed as trolox equivalents of ABTS radical scavenging activity by TEAC assay; type: functional
Procedure, shortened: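 ABTS radical cation generated from 7 mM ABTS plus 2.5 mM K2S2O8 in water, kept dark at room temperature 16-18 h, then diluted in aqueous 50% EtOH to A734 0.70 ± 0.02. 10.0, 20.0 or 30.0 µL of 1.00 mM aqueous compound added to 2.00 mL radical solution. A734 decrease recorded from 15 s to 5 min. Calibration curves compared with Trolox, expressed as mM Trolox equivalent to 1 mM compound.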

[2] = test system: Radical scavenging activity; test: Antioxidant activity assessed as ABTS radical cation scavenging activity by TEAC assay

SMILES | Activity (Nucleic Acid) | Activity [1] | Activity [2]
COc1cc(O[C@@H]2O[C@H](CO[C@@H]3O[C@H](CO[C@@H]4O[C@H](CO)[C@@H](O)[C@H](O)[C@H]4O)[C@@H](O)[C@H](O)[C@H]3O)[C@@H](O)[C@H](O)[C@H]2O)ccc1O | Dose-dependent effect | 0.97 | Active
COc1cc(O[C@@H]2O[C@H](CO[C@@H]3O[C@H](CO[C@@H]4O[C@H](CO[C@@H]5O[C@H](CO)[C@@H](O)[C@H](O)[C@H]5O)[C@@H](O)[C@H](O)[C@H]4O)[C@@H](O)[C@H](O)[C@H]3O)[C@@H](O)[C@H](O)[C@H]2O)ccc1O |  | 0.88 | Active
COc1cc(O[C@@H]2O[C@H](CO[C@@H]3O[C@H](CO)[C@@H](O)[C@H](O)[C@H]3O)[C@@H](O)[C@H](O)[C@H]2O)ccc1O |  | 0.94 | Active
COc1cc(O[C@@H]2O[C@H](CO[C@@H]3O[C@H](CO)[C@@H](O)[C@H](O)[C@H]3O)[C@@H](O)[C@H](O)[C@H]2O)cc(OC)c1O |  | 0.85 | Active
COc1cc(O)ccc1O[C@@H]1O[C@H](CO[C@@H]2O[C@H](CO[C@@H]3O[C@H](CO)[C@@H](O)[C@H](O)[C@H]3O)[C@@H](O)[C@H](O)[C@H]2O)[C@@H](O)[C@H](O)[C@H]1O |  | 1.76 | 
OC[C@H]1O[C@@H](OC[C@H]2O[C@@H](OC[C@H]3O[C@@H](Oc4ccc(O)cc4)[C@H](O)[C@@H](O)[C@@H]3O)[C@H](O)[C@@H](O)[C@@H]2O)[C@H](O)[C@@H](O)[C@@H]1O |  | 1.12 | 
COc1cc(O[C@@H]2O[C@H](CO[C@@H]3O[C@H](CO[C@@H]4O[C@H](CO)[C@@H](O)[C@H](O)[C@H]4O)[C@@H](O)[C@H](O)[C@H]3O)[C@@H](O)[C@H](O)[C@H]2O)cc(OC)c1O |  | 0.8 | Active
